Experimental data taken from ChEMBL document CHEMBL1177806, “Synthesis and biological activity of halophenols as potent antioxidant and cytoprotective agents” (Bioorg Med Chem Lett, 2010).
Active and inactive are the calls of the source. The calls are words filed in the database; no cut-off is given here.

Columns and labels:
[1] = Antioxidant activity assessed as DPPH scavenging activity at 100 ug/mL; assay type: functional
HUVEC [2] = assay: Cytoprotective activity against H2O2-induced cell injury in HUVEC cells at 5 ug/mL after 4 hrs […]; assay type: functional, cell-based; settings: Homo sapiens
[3] = Antioxidant activity assessed as DPPH scavenging activity after 4 hrs […]; assay type: functional
HUVEC [4] = assay: Cytoprotective activity against H2O2-induced cell injury in HUVEC cells; assay type: functional, cell-based; settings: Homo sapiens
Outline: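 Cytoprotection was measured in human umbilical vein endothelial cells (HUVEC) injured with hydrogen peroxide and reported as EC50.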

Structure (SMILES) | Activity [1] | Activity (HUVEC [2]) | IC50 [3] [µM] | EC50 (HUVEC [4]) [µM]
COc1ccc(C(=O)c2c(Cl)c(OC)c(OC)c(OC)c2Cl)cc1OC | inactive | inactive | – | –
Oc1cc(Cc2ccccc2)c(Br)c(Br)c1O | – | – | 88 | 3.9
Cc1cc(C(C)(C)C)c(O)c(C(C)(C)C)c1 [BUTYLATED HYDROXYTOLUENE] | – | – | 169 | –
COc1ccc(Cc2cccc(Cl)c2)cc1OC | inactive | inactive | – | –
COc1ccc(Cc2ccccc2Cl)cc1OC | inactive | inactive | – | –
Oc1ccc(Cc2ccc(Cl)cc2)cc1O | – | – | 202 | 8.8
COc1ccc(C(=O)c2ccccc2)cc1OC | inactive | inactive | – | –
Oc1cc(Br)c(Cc2cc(Br)ccc2O)cc1O | – | – | 88.5 | 1.1
COc1cc(Br)c(Cc2ccccc2)cc1OC | inactive | inactive | – | –
COc1ccc(C(=O)c2ccc(Cl)cc2)cc1OC | inactive | inactive | – | –
Oc1ccc(Cc2c(Cl)c(O)c(O)c(O)c2Cl)cc1O | – | inactive | 102 | –
COc1ccc(Br)cc1Cc1cc(OC)c(OC)cc1Br | inactive | inactive | – | –
O=C(c1ccccc1)c1cc(O)c(O)c(Br)c1Br | – | – | 87.7 | 0.8
O=C(c1cc(Br)ccc1O)c1cc(O)c(O)cc1Br | – | – | 79.6 | 0.4
Oc1ccc(Cc2c(Br)c(O)c(O)c(O)c2Br)cc1O | – | inactive | 84.2 | –
COc1ccc(Cc2cc(OC)c(OC)cc2Br)cc1Br | inactive | inactive | – | –
Oc1ccc(Cc2ccccc2Cl)cc1O | – | inactive | 131 | –
O=C(c1ccc(O)c(O)c1)c1c(Br)c(O)c(O)c(O)c1Br | – | inactive | 96.2 | –
COc1cc(Br)c(C(=O)c2cc(Br)ccc2OC)cc1OC | inactive | inactive | – | –

Structure (SMILES) | Activity [1] | Activity (HUVEC [2]) | IC50 [3] [µM] | EC50 (HUVEC [4]) [µM]
O=C(c1ccc(O)c(O)c1)c1c(Cl)c(O)c(O)c(O)c1Cl | – | inactive | 87.3 | –
COc1ccc(Cc2c(Cl)c(OC)c(OC)c(OC)c2Cl)cc1OC | inactive | inactive | – | –
O=c1c(O)c(-c2ccc(O)c(O)c2)oc2cc(O)cc(O)c12 [QUERCETIN] | – | – | – | 18
COc1cc(Cc2ccccc2)c(Br)c(Br)c1OC | inactive | inactive | – | –
Oc1cc(Br)c(Cc2ccc(O)c(Br)c2)cc1O | – | – | 87.4 | 13
COc1ccc(Cc2ccc(Cl)cc2)cc1OC | inactive | inactive | – | –
COc1cc(C(=O)c2ccccc2)c(Br)c(Br)c1OC | inactive | inactive | – | –
O=C(c1ccc(O)c(O)c1)c1ccccc1Cl | – | inactive | 113 | –
COc1cc(Br)c(C(=O)c2ccccc2)cc1OC | inactive | inactive | – | –
Oc1ccc(Cc2cccc(Cl)c2)cc1O | – | inactive | 223 | –
COc1ccc(C(=O)c2cc(OC)c(OC)cc2Br)cc1Br | inactive | inactive | – | –
COc1ccc(C(=O)c2c(Br)c(OC)c(OC)c(OC)c2Br)cc1OC | inactive | inactive | – | –
O=C(c1cccc(Cl)c1)c1ccc(O)c(O)c1 | – | – | 110 | 5
O=C(c1ccc(O)c(Br)c1)c1cc(O)c(O)cc1Br | – | – | 61.6 | 2
Oc1cc(Br)c(Cc2ccccc2)cc1O | – | – | 164 | 12.2
O=C(c1ccc(Cl)cc1)c1ccc(O)c(O)c1 | – | – | 103 | 8.9
COc1ccc(Cc2c(Br)c(OC)c(OC)c(OC)c2Br)cc1OC | inactive | inactive | – | –
O=C(c1ccccc1)c1cc(O)c(O)cc1Br | – | – | 84 | 11.5
